Assay results reported in ChEMBL document CHEMBL3407346, “Design, synthesis, and biological evaluation of sulfonyl acrylonitriles as novel inhibitors of cancer metastasis and spread” (J Med Chem, 2015).
Activity calls are given as the source filed them. No cut-off for these calls is given here.

What was measured:
HT-29 [1] = test: Cytotoxicity against human HT-29 cells co-cultured with human mesothelial cells at 50 to 200 uM preincubated for 24 hrs followed by co-culturing measured after 4 hrs by firefly luciferase assay relative to control; format: functional, cell-based; settings: in the assay text read “after 5 hrs” for “after 4 hrs”
How it was run: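 Luciferase-expressing HT-29 cells were pretreated 24 h with water or various BSO concentrations, trypsin-suspended, then overlaid on confluent human mesothelial monolayers with compound and BSO for 5 h. Non-adherent cells were washed off and survivors read by luciferase luminescence.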

HT-29 [2] = test: Reduction of cellular GSH level in human HT-29 cells after 24 hrs by […]; format: functional, cell-based
How it was run: (§1)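 Glutathione was measured with a commercial kit per the manufacturer's instructions, with TNB production rate proportional to GSH. Cell-free GSH was tested with compounds, and HT-29 luciferase cell lysates were assayed after compound exposure.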

A2780 [3] = test: Cytotoxicity against human A2780 cells co-cultured with human mesothelial cells at 10 uM after 4 hrs by firefly luciferase assay relative to control; format: functional
How it was run: (§2)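 Co-culture of luciferase-transduced cancer cells (puromycin/G418-selected retroviral pLuc) with confluent human mesothelial monolayers. Suspended cancer cells plus 10 µM compound (final) or DMSO were overlaid for 4 h. Non-adherent cells were washed off and surviving adherent cells quantified by firefly luciferase luminescence. Efficacy = treated/DMSO luminescence ratio; mean±SEM, n=3.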

[4] = Antimetastatic activity against human MIAPaCa2 cells xenografted in ip dosed Ncr-Nu/Nu mouse assessed as total recurrence administered on day 1, 3, 5, 7 and measured after 8 weeks by fluorescent imaging analysis (reference value: 67%); format: functional, MIA PaCa-2
How it was run: (§3)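 Orthotopic pancreatic model in male NCr-Nu/Nu nude mice, 6-8 wk old. 1×10⁶ RFP-expressing MiaPaCa-2 cells in soluble ECM were injected into the pancreatic tail. Tumour resected with distal pancreatectomy, with no residual disease confirmed by intraoperative RFP imaging. Compound or vehicle (4:1 PEG400:EtOH) given IP at surgery and on days 3, 5 and 7. Local and metastatic recurrence scored by fluorescent imaging after 8 weeks.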

[5] = Cytotoxicity against human SU86 cells co-cultured with human mesothelial cells after 4 hrs by firefly luciferase assay relative to control; format: functional, cell-based
How it was run: (§4)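 Luciferase-expressing cancer cells in suspension were treated with a series of compound concentrations or DMSO, overlaid on confluent human mesothelial monolayers for 4 h, and washed to remove non-adherent cells. Surviving adherent cells were read by luciferase luminescence relative to vehicle, and EC50 was derived from the concentration series.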

[6] = Antitumor activity against human MIAPaCa2 cells xenografted in ip dosed Ncr-Nu/Nu mouse assessed as metastases administered on day 1, 3, 5, 7 and measured after 8 weeks by fluorescent imaging analysis (reference value: 40%); format: functional, MIA PaCa-2; how it was run: as §3
[7] = Cytotoxicity against human SKOV3 cells co-cultured with human mesothelial cells at 10 uM after 4 hrs by firefly luciferase assay relative to control; format: functional, SK-OV-3; how it was run: as §2
[8] = Cytotoxicity against human SU86 cells co-cultured with human mesothelial cells at 10 uM after 4 hrs by firefly luciferase assay relative to control; format: functional; how it was run: as §2
[9] = Antimetastatic activity against human MIAPaCa2 cells xenografted in ip dosed Ncr-Nu/Nu mouse assessed as local recurrence administered on day 1, 3, 5, 7 and measured after 8 weeks by fluorescent imaging analysis (reference value: 60%); format: functional, MIA PaCa-2; how it was run: as §3
A2780 [10] = test: Cytotoxicity against human A2780 cells co-cultured with human mesothelial cells after 4 hrs by firefly luciferase assay relative to control; format: functional, cell-based; settings: A2780, 4 h; how it was run: as §4
[11] = Cytotoxicity against human BxPC3 cells co-cultured with human mesothelial cells after 4 hrs by firefly luciferase assay relative to control; format: functional, cell-based; settings: BXPC-3, 4 h; how it was run: as §4
[12] = Cytotoxicity against human SKOV3 cells co-cultured with human mesothelial cells after 4 hrs by firefly luciferase assay relative to control; format: functional, cell-based; settings: SK-OV-3, 4 h; how it was run: as §4
[13] = Cytotoxicity against human BxPC3 cells co-cultured with human mesothelial cells at 10 uM after 4 hrs by firefly luciferase assay relative to control; format: functional, BXPC-3; how it was run: as §2
A2780 [14] = test: Induction of apoptosis in human A2780 cells assessed as increased cellular levels of cleaved PARP at 5 uM after 4 hrs by immunoblot analysis; format: functional, cell-based
How it was run: (§5)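 A2780 cells were suspended and allowed to adhere for 4 h with DMSO or test compound (5 µM in DMSO). Cells were collected and lysed, lysates normalised for total protein, and cleaved PARP and cleaved caspase 3 detected by immunoblot with actin as loading control. A sulfide analog served as negative control.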

A2780 [15] = test: Inhibition of peritoneal carcinomatosis of human A2780 cells in athymic nu/nu mouse at 5 mg/kg, ip administered thrice a week for 14 days by luciferase reporter assay relative to vehicle-treated control; format: functional, organism-based; parameters: dose 5 mg/kg
How it was run: (§6)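 Athymic female nu/nu mice, 5 weeks old, received 5 mg/kg compound or vehicle (80% PEG400:20% ethanol) IP 4 h before IP injection of 1.5×10⁶ A2780-luc or 2×10⁶ SKOV3-luc cells, n=7 per arm. Dosing continued IP three times a week for 14 days. Tumour burden was imaged weekly by abdominal bioluminescence after IP D-luciferin/ketamine/xylazine; mean±SEM, unpaired t-test vs vehicle.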

Mus musculus [16] = test: Toxicity in athymic nu/nu mouse xenografted with human SKOV3 cells assessed as weight loss at 5 mg/kg, ip administered thrice a week for 14 days; format: organism-based, SK-OV-3; parameters: dose 5 mg/kg, route intraperitoneal; settings: in vivo, 336 h
Mus musculus [17] = test: Toxicity in athymic nu/nu mouse xenografted with human A2780 cells assessed as weight loss at 5 mg/kg, ip administered thrice a week for 14 days; format: organism-based; parameters: dose 5 mg/kg, route intraperitoneal; settings: in vivo, 336 h
SK-OV-3 = test: Inhibition of peritoneal carcinomatosis of human SKOV3 cells in athymic nu/nu mouse at 5 mg/kg, ip administered thrice a week for 14 days by luciferase reporter assay relative to vehicle-treated control; format: functional, organism-based; parameters: dose 5 mg/kg; how it was run: as §6
A2780 [18] = test: Induction of apoptosis in human A2780 cells assessed as increased cellular levels of cleaved caspase 3 at 5 uM after 4 hrs by immunoblot analysis; format: functional, cell-based; how it was run: as §5
[19] = Glutathione reactivity assessed as reduction in detectable GSH level by Ellman's reagent-based assay; how it was run: as §1
HT-29 [20] = test: Induction of apoptosis in human HT-29 cells using compound pre-mixed with NAC; format: functional, cell-based
HT-29 [21] = test: Reduction of cellular GSH level in human HT-29 cells incubated for 30 mins followed by co-culturing with human mesothelial cells measured after 5 hrs by […]; format: functional, cell-based
HT-29 [22] = test: Induction of apoptosis in human HT-29 cells at 10 uM incubated for 30 mins followed by coculturing with human mesothelial cells for 5 hrs by firefly luciferase assay in presence of NAC; format: functional, cell-based
How it was run: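 Firefly luciferase-expressing HT-29 cells were incubated 30 min with compound plus vehicle (water) or 680 µM N-acetylcysteine, trypsin-suspended, and co-cultured 5 h on human mesothelial monolayers with compound and NAC. Surviving adherent cells were detected by luciferase luminescence; mean light output ±SEM.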

Row | Structure (SMILES) | Ratio (A2780 [3]) | Activity [4] | EC50 [5] | Activity [6] | Ratio [7] | Ratio [8] | Activity [9] | EC50 (A2780 [10]) | EC50 [11] | EC50 [12] | Ratio [13] | Activity (A2780 [14]) | inhibition (A2780 [15]) | Activity (Mus musculus [16]) | Activity (Mus musculus [17]) | inhibition (SK-OV-3) | Activity (A2780 [18]) | other results
1 | CCCCS(=N)(=O)CC[C@H](N)C(=O)O (some centres not stated) | – | – | – | – | – | – | – | – | – | – | – | – | – | – | – | – | – | Activity (HT-29 [1]): inactive; Activity (HT-29 [2]): Active
2 | Cc1ccc2oc(C(C)(C)c3ccc(S(=O)(=O)/C=C/C#N)cc3)nc2c1 | 0.1 | 50% | 7.3 µM | 10% | 0.17 | 0.2 | 40% | 2.1 µM | 3.5 µM | 5.6 µM | 0.09 | – | – | – | – | – | – | –
3 | CC(C)(C(=O)NCc1ccccc1)c1ccc(S(=O)(=O)/C=C/C#N)cc1 | 0.1 | 6% | 7.4 µM | 6% | 0.52 | 0.21 | 6% | 3 µM | 3.7 µM | 8.7 µM | 0.16 | Active | Active | Non-toxic | Non-toxic | Active | Active | –
4 | CC(C)(c1ccc(S(=O)(=O)/C=C/C#N)cc1)c1nc2ccccc2o1 | 0.01 | – | 6.5 µM | – | 0.17 | 0.29 | – | 2.2 µM | 3.1 µM | 5.4 µM | 0.24 | Active | Active | Non-toxic | Non-toxic | Active | Active | –
5 | CC(C)(c1ccc(S(=O)(=O)/C=C/C#N)cc1)c1nnc(-c2ccccc2)o1 | 0.06 | 45% | 6.2 µM | 0% | 0.25 | 0.45 | 45% | 2.6 µM | 3.1 µM | 5.7 µM | 0.24 | – | – | – | – | – | – | –
6 | CC(C)(C)c1ccc(S(=O)(=O)/C=C/C#N)cc1 [BAY-11-7085] | 0.04 | 38% | 5.9 µM | 31% | 0.32 | 0.13 | 31% | 2.6 µM | 3.5 µM | 5 µM | 0.07 | Active | Active | Non-toxic | Non-toxic | Active | Active | Activity [19]: Active; Activity (HT-29 [20]): inactive; Activity (HT-29 [21]): Active; Activity (HT-29 [22]): inactive
7 | CC(C)(C)c1cc(S(=O)(=O)/C=C/C#N)ccc1OCC(=O)NC1CCCCC1 | 0.01 | – | 6.6 µM | – | 0.19 | 0.21 | – | 2.6 µM | 3.4 µM | 6.1 µM | 0.09 | Active | Active | Non-toxic | Non-toxic | Active | Active | –
8 | N#C/C=C/S(=O)(=O)c1ccc(C2(C(=O)NC3CCCCC3)CCC2)cc1 | 0.09 | 40% | 8 µM | 20% | 0.33 | 0.32 | 30% | 3.1 µM | 3.6 µM | 7.4 µM | 0.18 | Active | Active | Non-toxic | Non-toxic | Active | Active | –
